KCNQ1 pot: potentiates or activates the human KCNQ1 potassium channel; AID 2648; 0.35% of 310,000 active; P51787; CHO-K1 KCNQ1, thallium flux FluxOR fluorescence; stronger effect = higher value; B-score at 10 µM;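 active means fluorescence ratio B-score, a plate-corrected score, at least three library SD, with initial intensity B-score within 5 SD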
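assay system = CHO-K1 cells stably expressing KCNQ1 | medium = assay buffer, equal DMSO in all wells | timing = 37 °C overnight plating, 90-min dark dye load, 20-min compound pretreatment | measured by = kinetic FluxOR thallium fluorescence, 10-s 1-Hz baseline, 110-s post-stimulus read | measure = fluorescence change relative to baseline, converted to B score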
KCNK9 block: blocks the human KCNK9 two-pore domain potassium channel; Q9NPC2; HEK293 KCNK9, FluxOR thallium flux fluorescence; stronger effect = lower value; B-score at 10 µM; 1.2% of 310,000 active;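 active means ratio B-score over 3 SD below the library mean, with starting fluorescence within 5 SD of its mean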;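 further: negative B-score means less thallium flux so channel inhibition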
KCNK3 inh: human KCNK3 channel inhibition, primary screen. O14649. CHO-KCNK3 thallium flux, FluxOR fluorescence; stronger effect = lower value. B-score at 10 µM. 0.84% of 340,000 active;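 active means B-score under library mean minus 4 SD, starting fluorescence ratio at most library mean plus 5 SD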;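 further: more negative B-score means stronger inhibition of thallium flux through KCNK3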
hERG rescue: hERG (human) protection from proarrhythmic block. CHO-hERG, FluxOR thallium flux, dofetilide IC70 present. Q12809. activation (rescue from dofetilide block), less the hit threshold, % at 10 µM. 0.51% of 310,000 active;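 active means activation above the mean of controls blocked by dofetilide plus 5 SD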;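 further: thallium influx through hERG after potassium depolarization seen as dye fluorescence rise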
KCNQ1 inh: blocks the human KCNQ1 potassium channel; B-score at 10 µM; 1.3% of 310,000 active; CHO-K1 KCNQ1, FluxOR thallium flux fluorescence; stronger effect = higher value; P51787; AID 2642;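 active means compounds whose thallium flux B-score, printed positive for inhibition, exceeds three library SD while starting fluorescence stays within three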;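 further: channel opened by potassium depolarization with thallium stimulus after 20 min compound exposure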
KCNQ1 inh valid: reconfirmed blocker of the human KCNQ1 potassium channel. shares compounds with KCNQ1 inh. KCNQ1 cell line, FluxOR thallium flux fluorescence. inhibition, % at 10 µM. 93% of 1,600 active;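 active means primary screen active, with duplicate mean exceeding buffer control mean plus 3 SD of buffer wells, cut at about 28% in these data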;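 further: 0% = buffer control ratio and 100% = XE991 inhibitor control ratio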
CHO KCNQ1 ctr: activity in parental CHO cells lacking KCNQ1; shares compounds with KCNQ1 inh; 21% of 1,600 active; fluorescence ratio (Tl flux) at 10 µM; parental CHO-K1, FluxOR thallium flux fluorescence ratio; stronger effect = lower value; zero means no signal rise above baseline;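 active means mean of duplicate thallium-flux fluorescence ratios in parental host cells more than 5 SD below the buffer control mean, cut at about 0.38 in these data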;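 further: ratio is peak minus minimum fluorescence divided by baseline fluorescence; actives read low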
KCNQ1 ephys val: human KCNQ1 inhibition validated by electrophysiology; shares compounds with KCNQ1 inh; KCNQ1-CHO cells, automated patch clamp current; calls only at 10 µM; 20% of 490 active; AID 624120;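 active means KCNQ1 current drop exceeding 3 SD of negative control wells, seen in both duplicate runs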;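 further: steady state current during a 2 s step from -80 to +40 mV; negative values mean current inhibition and positive values mean potentiation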
KCNQ2 spec: KCNQ1 inhibitor that also blocks rat KCNQ2 channel; shares compounds with KCNQ1 inh; KCNQ2 cells, FluxOR thallium flux fluorescence; inhibition, % at 10 µM; 71% of 1,600 active; AID 651746;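 active means mean percent inhibition of the KCNQ2 thallium signal more than 5 SD above the buffer-only control wells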;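 further: KCNQ2 expressed in CHO cells; 0% = buffer control wells and 100% = XE-991 inhibitor control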
KCNQ1 KCNE1 spec: KCNQ1 inhibitor that also blocks human KCNQ1/KCNE1 channel; shares compounds with KCNQ1 inh; 77% of 1,600 active; inhibition, % at 10 µM; AID 652147; KCNQ1/KCNE1 cells, FluxOR thallium flux fluorescence;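 active means mean percent inhibition of duplicate wells above the buffer-only control mean plus 3 SD of those controls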;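 further: 0% = buffer only wells and 100% = XE-991 inhibitor control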
KCNK9 block conf: human KCNK9 inhibitor confirmation; AID 492992; shares compounds with KCNK9 block; HEK293 KCNK9 cells, FluxOR thallium flux fluorescence; inhibition, % at 10 µM; 43% of 4,900 active;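 active means thallium signal inhibited by more than 5 SD of the compound-free buffer control wells, on both duplicate plates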;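 further: 0% = assay buffer control wells without compound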
Kir2-1 spec: tests whether KCNK9 modulators also affect mouse Kir2.1 | inhibition, % at 10 µM | 4% of 4,900 active | Kir2.1 cells, FluxOR thallium flux fluorescence | shares compounds with KCNK9 block;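 active means thallium signal drop more than 5 SD beyond the mean of the no-compound control wells, seen in both duplicate plates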;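 further: signal is fluorescence rise after thallium addition divided by baseline fluorescence; plate controls were assay buffer only for no effect and full block by chlorpromazine control for full effect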
Target sequence (P35561 whole entry, looked up): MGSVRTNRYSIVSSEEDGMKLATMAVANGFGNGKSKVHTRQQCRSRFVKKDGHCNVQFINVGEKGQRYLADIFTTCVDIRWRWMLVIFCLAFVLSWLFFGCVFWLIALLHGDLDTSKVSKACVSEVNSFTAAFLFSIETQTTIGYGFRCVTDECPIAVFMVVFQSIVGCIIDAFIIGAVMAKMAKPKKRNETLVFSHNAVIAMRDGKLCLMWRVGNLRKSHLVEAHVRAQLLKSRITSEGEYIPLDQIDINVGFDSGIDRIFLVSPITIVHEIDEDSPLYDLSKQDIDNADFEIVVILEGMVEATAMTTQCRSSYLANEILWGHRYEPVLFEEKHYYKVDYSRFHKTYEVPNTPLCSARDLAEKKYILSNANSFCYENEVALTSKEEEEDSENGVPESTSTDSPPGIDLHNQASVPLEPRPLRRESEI
HEK293 Tl ctr: second counter-screen for KCNK9 modulators: effect in non-induced cells; non-induced KCNK9-HEK293, FluxOR thallium flux; 40% of 4,900 active; AID 492997; shares compounds with KCNK9 block; inhibition, % at 10 µM;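 active means thallium signal drop beyond 5 SD of the untreated control mean, on both duplicate plates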;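 further: plate controls were buffer only IC0 wells for no effect and SID17386958 at its maximal inhibitory level for full effect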
Active calls of the source: *; i = inactive; x = not tested or not shown; + = active, no number. An excerpt weighted towards active compounds, which were near 3.1% of everything screened.

SMILES	KCNQ1 pot	KCNK9 block	KCNK3 inh	hERG rescue	KCNQ1 inh	KCNQ1 inh valid	CHO KCNQ1 ctr	KCNQ1 ephys val	KCNQ2 spec	KCNQ1 KCNE1 spec	KCNK9 block conf	Kir2-1 spec	HEK293 Tl ctr
COC(=O)C(Cc1c[nH]c2ccccc12)NC(=O)C(=O)c1c[nH]c2ccccc12 (configuration not stated)	i	-12*	i	-18	7*	68*	0.48	x	84%*	108%*	i	i	i
N#C/C(=C\c1ccccc1[N+](=O)[O-])C(=O)NC1CCCCC1	i	i	i	-13	i	x	x	x	x	x	x	x	x
O=C1c2[nH]nc(-c3ccccc3O)c2C(c2ccccc2F)N1Cc1ccco1 (configuration not stated)	i	-15*	-9.1*	-16	9*	126*	0.41	x	78%*	116%*	73%*	i	33%*
CCOc1ccc(NS(=O)(=O)c2ccc(C(=O)N(C)CC(=O)Nc3cccc(OC)c3)cc2)cc1	x	x	i	x	x	x	x	x	x	x	x	x	x
O=C(c1ccc(Cl)cc1)C1CCCN(Cc2cccn2-c2ccccn2)C1 (configuration not stated)	i	i	i	-20	i	x	x	x	x	x	i	i	i
Cc1ccc(NC(=O)Nn2cnnc2)cc1	i	i	i	-7	i	x	x	x	x	x	x	x	x
CN1CCN(C(=O)c2ccc(Cl)c(S(=O)(=O)N3CCCCCC3)c2)CC1	i	i	i	-17	i	x	x	x	x	x	x	x	x
Cc1cc(C)n(Cc2ccc(Cl)cc2Cl)c(=O)c1S(=O)(=O)c1ccccc1	i	-12*	i	-15	8*	81*	0.46	x	81%*	102%*	56%*	i	42%*
CCCn1c2ccccc2c2cnn(CC(=O)NCCCN3CCCC(C)C3)c(=O)c21 (configuration not stated)	i	i	i	-3	i	x	x	x	x	x	x	x	x
CCOc1ccccc1NC(=O)C(NCC1CCCCC1)c1ccccc1 (configuration not stated)	i	-8.9*	i	-29	10*	131*	0.38	i	125%*	156%*	46%*	i	40%*
COc1ccc(N2CCN(C3CCCN(C(=O)C4=C(C)OCCO4)C3)CC2)cc1 (configuration not stated)	i	i	i	-9	i	x	x	x	x	x	x	x	x
Cc1cccc(-n2nc(C(=O)Nc3ccccc3)n3c(=O)cc(-c4ccccc4)nc23)c1	i	i	i	-11	i	x	x	x	x	x	i	i	i
Cn1ncc(Cl)c1C(=O)N1CCN(c2ccc(Cl)c(Cl)c2)CC1	i	-10*	i	-20	12*	120*	0.43	i	98%*	87%*	42%*	i	26%*
COc1ccc(-c2cc3nc(-c4ccccc4)cc(N4CCCC(O)C4)n3n2)cc1 (configuration not stated)	i	i	i	-22	9*	104*	0.44	i	112%*	184%*	i	i	i
O=C(NCc1ccccc1)c1cccc(COc2ccc3c(c2)CCC3)c1	i	i	i	-8	7*	98*	0.39	+	112%*	139%*	i	i	i
Cc1ccc(C(=O)N(c2ccccc2)C2CC(C)N(C(=O)c3ccco3)c3ccccc32)cc1 (configuration not stated)	i	i	i	-11	i	x	x	x	x	x	i	i	i
Cc1ccccc1Nc1nc(NCc2ccco2)c2ccccc2n1	i	-12*	-14*	-25	14*	162*	0.37*	x	115%*	+	54%*	85%*	40%*
Cc1cccc(N(CC(=O)NC2CC3CCC2C3)S(=O)(=O)c2ccccc2)c1 (configuration not stated)	i	i	i	-7	6*	50*	0.43	x	79%*	61%*	i	i	i
CCN1C(c2ccccc2)C(C)C(=O)C(C)C1c1ccccc1 (configuration not stated)	i	i	i	-11	8*	120*	0.42	i	89%*	128%*	i	i	i
CCC(Oc1ccccc1)C(=O)Nc1ccccc1N1CCCCC1 (configuration not stated)	i	-15*	i	-10	6*	121*	0.45	i	99%*	143%*	50%*	i	41%*
Cc1cc(C)n(-c2nc(SCCN(C)C)c3c4c(sc3n2)CCCC4)n1	i	-9.8*	i	-32	14*	88*	0.4	x	109%*	112%*	44%*	44%*	28%*
CCOC(=O)c1c(-c2ccccc2)csc1NC(=S)N(CC)CC	i	-8.2*	i	-11	7*	126*	0.49	i	106%*	145%*	46%*	i	28%*
Cc1cccc2c1cnn2C(=O)CCC(=O)N1CC(C)CC(C)C1 (configuration not stated)	i	i	i	-13	11*	25*	0.48	x	72%*	i	i	i	i
N#Cc1c(N)nc2c(c1-c1ccc3c(c1)OCO3)CCc1ccccc1-2	i	-11*	i	-5	13*	120*	0.35*	x	109%*	181%*	31%*	i	30%*
COC(=O)[C@H](CCSC)NC(=O)Cn1cnc2c(NCc3ccccc3)ncnc21	x	x	i	x	x	x	x	x	x	x	x	x	x
O=C(CN1CCC(Cc2ccccc2)CC1)NC(=O)NC1CCCCC1	i	i	i	-15	i	x	x	x	x	x	i	i	i
O=C(c1cc(C2CC2)nn1-c1ccccc1)N1CCN(S(=O)(=O)c2c(F)cccc2F)CC1	x	x	i	x	x	x	x	x	x	x	x	x	x

High-throughput results as filed in PubChem BioAssay.
